Assay results published in ChEMBL document CHEMBL1155099, “Natural products in parallel synthesis: triazole libraries of nonactic acid” (2008).
Active and inactive are the calls of the source.

What was measured:
Format in all cases: functional, organism-based
[1] = test system: Bacillus anthracis; assay: Antibacterial activity against Bacillus anthracis at 1mM by almar blue dye reduction assay
[2] = test system: Escherichia coli; assay: Antibacterial activity against Escherichia coli at 1 mM by almar blue dye reduction assay
Summary of the method: (§1)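 Single-point primary screen at 1 mM using Alamar Blue dye reduction as the growth read-out.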

[3] = test system: Pseudomonas aeruginosa; assay: Antibacterial activity against Pseudomonas aeruginosa at 1 mM by almar blue dye reduction assay; summary of the method: as §1
[4] = test system: Bacillus subtilis; assay: Antibacterial activity against Bacillus subtilis at 1 mM by almar blue dye reduction assay; summary of the method: as §1
[5] = test system: Cryptococcus neoformans; assay: Antifungal activity against Cryptococcus neoformans at 1 mM by almar blue dye reduction assay; summary of the method: as §1
[6] = test system: Saccharomyces cerevisiae; assay: Antifungal activity against Saccharomyces cerevisiae at 1 mM by almar blue dye reduction assay; summary of the method: as §1
[7] = test system: Staphylococcus aureus; assay: Antibacterial activity against Staphylococcus aureus at 1 mM by almar blue dye reduction assay; summary of the method: as §1
[8] = test system: Bacillus cereus; assay: Antibacterial activity against Bacillus cereus at 1 mM by almar blue dye reduction assay; summary of the method: as §1
[9] = test system: Candida albicans; assay: Antifungal activity against Candida albicans at 1 mM by almar blue dye reduction assay; summary of the method: as §1

Measured: Activity

COCC#Cc1cn([C@H](C)C[C@@H]2CC[C@H]([C@@H](C)C(=O)N3CCCC3)O2)nn1
inactive: all assays above

C[C@H](CC1CCC([C@@H](C)C(=O)N2CCCC2)O1)n1cc(C#CCNC(=O)OCc2ccccc2)nn1 (single isomer, unassigned)
inactive: all assays above

CCCCN(CC#Cc1cn([C@H](C)C[C@@H]2CC[C@H]([C@@H](C)C(=O)NC(C)C)O2)nn1)CCCC
inactive: all assays above

CC(C)NC(=O)[C@H](C)[C@H]1CC[C@@H](C[C@@H](C)n2cc(C#Cc3ccc(Oc4ccccc4)cc3)nn2)O1
inactive: all assays above

CC(C)NC(=O)[C@H](C)[C@H]1CC[C@@H](C[C@@H](C)n2cc(C#CCN(C)C)nn2)O1
inactive: all assays above

COc1cccc(OCC#Cc2cn([C@H](C)C[C@@H]3CC[C@H]([C@@H](C)C(=O)N(C)Cc4ccccc4)O3)nn2)c1OC
inactive: all assays above

CCC(=O)OCC#Cc1cn([C@H](C)CC2CCC([C@@H](C)C(=O)NC(C)C)O2)nn1 (single isomer, unassigned)
inactive: all assays above

CC(C)NC(=O)[C@H](C)[C@H]1CC[C@@H](C[C@@H](C)n2cc(C#CCOc3cccc(-c4ccccc4)c3)nn2)O1
inactive: all assays above

CCN(CC)C(=O)[C@H](C)[C@H]1CC[C@@H](C[C@@H](C)n2cc(C#CCOc3cccc(-c4ccccc4)c3)nn2)O1
inactive: all assays above

C[C@H](C[C@@H]1CC[C@H]([C@@H](C)C(=O)N2CCCC2)O1)n1cc(C#Cc2ccccc2)nn1
not listed: [6]
inactive: all other assays above
